CHOP inh – blocks CHOP induction under ER stress; CHO-K1 CHOP-promoter luciferase, tunicamycin-induced, 15-18 h; inhibition, % at 10 µM; 3.8% of 220,000 active;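 active means compounds that reduced the stress-induced luciferase reporter signal by more than about 70% of percent inhibition, limit read from the data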;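 further: 0% = tunicamycin plus vehicle and 100% = wells without tunicamycin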
S1P3 antag – antagonists of human S1P3 receptor; Q99500; CHO S1P3 NFAT-BLA reporter, FRET fluorescence, antagonist mode; inhibition, % at 4.98 µM; 0.27% of 170,000 active; AID 485;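 active means inhibition above the plate cutoff, the mean inhibition of test wells on that plate plus 3 SD, cut at about 28% in these data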;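 further: cells challenged with S1P at its EC80 of 0.8 µM; blue over green emission ratio from cleaved BLA substrate after 4 h stimulation; 0% = S1P-stimulated wells and 100% = unstimulated DMSO-only wells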
Target sequence (Q99500 whole entry, looked up): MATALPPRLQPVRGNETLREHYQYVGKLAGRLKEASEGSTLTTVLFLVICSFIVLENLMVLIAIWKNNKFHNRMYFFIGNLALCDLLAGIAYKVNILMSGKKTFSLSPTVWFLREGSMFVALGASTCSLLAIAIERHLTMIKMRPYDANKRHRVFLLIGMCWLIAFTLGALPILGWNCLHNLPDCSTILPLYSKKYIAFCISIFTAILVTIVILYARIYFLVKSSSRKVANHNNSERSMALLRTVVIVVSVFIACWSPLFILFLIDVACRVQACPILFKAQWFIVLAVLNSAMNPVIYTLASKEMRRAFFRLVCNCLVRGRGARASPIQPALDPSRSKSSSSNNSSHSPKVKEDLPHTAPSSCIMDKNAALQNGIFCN
Hsp70 activator – transcriptional activators of Hsp70; HeLa Hsp70 promoter luciferase reporter, luminescence; scaled: vehicle 0, proteasome-inhibitor control 100%; activation, % at 10 µM; 0.04% of 200,000 active; AID 1203;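 active means activation above the mean across all tested compounds plus 3 SD, cutoff set per campaign, cut at about 5.5% in these data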;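 further: 100% = MG132 at 30 µM as the positive control and 0% = DMSO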
MDM2 E3 inh – Mdm2 E3 ligase (human) inhibition; signal enhancement, % at 5 µM; cell-based MDM2 ubiquitination luciferase reporter, 2 h; 0 = plate control, 100 = twice control, blank-subtracted; 0.11% of 210,000 active;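 active means signal enhancement of 30% or more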;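 further: luminescence tracks abundance of the self-degrading MDM2-luciferase fusion protein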
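Timing – 2 h compound exposure at 37 °C · Assay system – mammalian cells stably expressing self-ubiquitinating, self-degrading MDM2 E3–luciferase fusion · Amount – 2000 cells seeded into each well · Measure – % luminescence enhancement versus blank-corrected plate control mean · Measured by – SteadyLite luminescence, 15 min reagent step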
CHOP inh conf – confirmation of CHOP induction inhibitors; shares compounds with CHOP inh; CHO-CHOP promoter luciferase reporter, tunicamycin-induced, luminescence; inhibition, % at 10 µM; 45% of 2,100 active; AID 504437;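 active means mean of three repeat readings of reporter signal inhibition above a set limit, cut at about 70% in these data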;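 further: 0% = tunicamycin plus vehicle and 100% = wells lacking tunicamycin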
* hit, by the source's call; . = no result given. Most compounds without a hit are left out; they make up all but 4% or so of the library.

SMILES	CHOP inh	S1P3 antag	Hsp70 activator	MDM2 E3 inh	CHOP inh conf
COc1cc2c(cc1OC)CN(CC(=O)Nc1ccc(Cl)c(S(=O)(=O)N(C)C)c1)CC2	19	-13	0	3	.
CCCN(CCC)S(=O)(=O)c1ccc(C(=O)Nc2nnc(CSC)o2)cc1	14	5	0	-7	.
COCC(=O)N(CCc1ccc(OC)c(OC)c1)Cc1cc2cc(C)ccc2nc1Cl	10	1	0	1	.
O=C(OCC1CC(c2ccccc2)=NO1)c1ccco1 (configuration not stated)	16	10	.	-9	.
NC(=S)n1[nH]c(-c2ccc([N+](=O)[O-])cc2)c(N=Nc2cccc([N+](=O)[O-])c2)c1=O	102*	3	0	-12	98*
CC1=NN(c2ccc(C)c(C)c2)C(=O)/C1=C\C=C\c1ccc([N+](=O)[O-])o1	108*	-6	0	1	21
O=C(COC(=O)c1ccc(Cl)nc1)Nc1ccccc1OC(F)F	-1	-10	0	-14	.
CCC1CCCCN1C(=O)COc1c(Br)cc(Br)c2cccnc12 (configuration not stated)	-6	-11	0	.	.
CCOc1ccc(/C=N/N(C)c2ccccc2)cc1OC	100*	.	0	-15	3
CC(C)(C)c1cc(-c2nc(N)nc(N)n2)cc(C(C)(C)C)c1	103*	11	0	1	57
Cc1nn(-c2ccccc2)c(OC(=O)c2cccs2)c1S(=O)(=O)c1ccccc1	106*	18	0	1	15
CCN(CC)c1ccc2c(c1)oc(=O)c1c(Cl)cc(=O)oc12	108*	-7	0	-12	26
CSC(SC)=C(C#N)C(=O)c1ccccc1	107*	-21	.	26	102*
CC(C)(C)C1CCC(C(=O)OCC(=O)c2ccc[nH]2)CC1 (configuration not stated)	101*	2	0	-11	100*
CCOC(=O)c1c(CSc2ccccc2)oc2ccc(O)cc12	105*	5	0	4	14
O=C(CSc1ccc(C(F)(F)F)cn1)Nc1ccccc1	14	-8	.	-5	.
COC(=O)C1=C(CSCc2ccccc2)NC(=O)NC1c1cc(C)ccc1C (configuration not stated)	36	.	0	-26	.
c1ccc2c(c1)ncn2-c1ccc(-c2ccnc(-c3ccncc3)n2)cc1	99*	.	0	-19	6
Oc1ccc(Cl)cc1-c1cc(-c2ccccc2)n[nH]1	105*	0	0	-11	82*
Cc1ccc(O)c(-c2cc(-c3cccc(Br)c3)n[nH]2)c1	97*	1	0	-1	34
FC(F)(F)c1ccc(/C=N/NC(=S)NC2CCCCC2)cc1	106*	-16	0	-1	108*
O=c1c2[nH]c3ccccc3c2ncn1CCC1=CCCCC1	68	12	0	-7	.
CCOc1ccc(NC(=S)NNc2ccnc3cc(Cl)ccc23)cc1	-19	-7	-1	-4	.
O=C(Nc1cccc(C(F)(F)F)c1)NC1CCN(S(=O)(=O)c2ccc(F)cc2)CC1	100*	.	-1	-6	94*
COc1ccc(OC(=O)c2cnn(-c3ccccc3)c2C)cc1	0	.	0	-9	.
SMILES	CHOP inh	S1P3 antag	Hsp70 activator	MDM2 E3 inh	CHOP inh conf
COc1ccc(/C=C2/SC(=O)N(CC(=O)NCCC(C)C)C2=O)cc1OC	100*	-6	0	14	-34
CCOC(=O)c1ccc(NC(=O)N2CCN(c3ccccc3OC)CC2)cc1	24	-19	0	-9	.
Cc1ccc(CN(C)CC(=O)Nc2ccc3c(c2)CCC3)cc1	-25	-28	0	16	.
O=C(Nc1ccc(Oc2ccccc2)cc1)C1CCN(c2c3c(nc4ncnn24)CCC3)CC1	104*	.	1	-10	92*
Cc1[nH]nc(N=CC2=C(O)CC(c3ccco3)CC2=O)c1-c1ccc(Cl)cc1 (configuration not stated)	105*	.	0	-14	80*
CC(C)c1ccc(/C=C2\NC(=S)N(Cc3cccnc3)C2=O)cc1	41	-6	0	-8	.
Cc1cccnc1NC(=O)c1c(O)c2ccccc2n(C)c1=O	98*	15	0	-3	100*
Cc1ccc(/C=C/c2ccc(=O)n(Cc3ccccc3Cl)n2)cc1	-10	.	0	-13	.
O=C(/C=C/Nc1ccc(S(=O)(=O)Nc2ncccn2)cc1)c1ccc(Cl)c(Cl)c1	102*	-4	0	-6	5
Cc1ccc(C(C(=O)NCc2ccco2)N(C(=O)CNC(=O)c2cccs2)c2ccc(C)cc2)cc1 (configuration not stated)	24	.	0	-2	.
Cc1ccc(S(=O)(=O)/N=C2/C=C(Sc3ncn[nH]3)C(=O)c3ccccc32)c(C)c1	109*	-4	0	6	-8
C=C1C(=O)[C@@]23[C@H](O)C[C@@H]4C(C)(C)CC[C@H](O)[C@]4(C)[C@@H]2C[C@H](O)[C@@H]1[C@H]3O	-35	-16	0	.	.
Cc1csc(NC(=O)CSc2nnc(NC(=O)COc3ccccc3)s2)n1	101*	3	0	-6	1
S=C1NCN(C2CCCCC2)CN1c1ccccc1	25	-2	.	-4	.
O=C1NN(c2ccccc2)C(=O)/C1=C/c1ccc(Sc2ccc(Cl)cc2)o1	98*	-5	.	.	78*
N#Cc1c(NCCN)nc(-c2ccco2)c2c1CCCC2	105*	.	0	-12	30
Cc1ccnc(NS(=O)(=O)c2ccc(NC(=O)c3ccc(S(=O)(=O)N4CC(C)OC(C)C4)cc3)cc2)n1 (configuration not stated)	-32	8	0	4	.
O=C(NNc1ccc([N+](=O)[O-])cc1)c1ccccc1Cl	-18	-10	0	-28	.
O=c1c(Cl)c(Cl)cnn1Cc1ccccc1Cl	111*	4	1	2	26
CCN(CC)c1ccc2c(C)c(-c3ccc(N)cc3)c(=O)oc2c1	16	.	0	4	.
Cc1cc(-c2cc(-c3ccc(Cl)cc3)nc(N)c2C#N)co1	106*	.	0	-23	-48
COc1ccc(CN(C)C2c3ccccc3-c3ccccc32)cc1	106*	-2	0	-8	5

Screening data deposited in PubChem BioAssay by several laboratories.
